Measured values reported in ChEMBL document CHEMBL4765343, “Design and synthesis of novel SCM-198 analogs as cardioprotective agents: Structure-activity relationship studies and biological evaluations” (Eur J Med Chem, 2020).
pEC50: −log10 of the molar value. Activity calls are given as the source filed them. The calls are words filed in the database; no cut-off is given here.

How the values were obtained:
H9c2 [1] = experiment: Antioxidant activity in rat H9c2 cells assessed as protection against H2O2-induced hypoxic injury by measuring cell viability at ED50 concentration preincubated for 4 hrs followed by H2O2 stimulation for 1 hr by MTT assay relative to control; format: functional; conditions: time 5 hrs
In short: (§1)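 ED50 taken from log dose against % viability. Viability also reported at the EC50 concentration. Means ± SEM from three independent experiments.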

H9c2 [2] = experiment: Antiapoptotic activity in rat H9c2 cells assessed as reduction in H2O2-induced mitochondrial membrane potential loss at 10 uM preincubated for 4 hrs followed by H2O2 stimulation for 1 hr by JC1 staining based fluorescence microscopic analysis; format: functional, cell-based; conditions: time 5.0 hrs
In short: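 Pretreatment 4 h before 400 nM H2O2. Cells washed in cold PBS pH 7.4 and loaded with 0.5 μg/mL JC-1 for 40 min at 37 °C, washed, then viewed at once by fluorescence microscopy. Monomer read at ex 490/em 535 nm, aggregate at ex 525/em 600 nm. Ratio taken from three independent fields per group, mean ± SD.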

[3] = Half life in po dosed Sprague-Dawley rat measured upto 24 hrs by LC-MS/MS analysis; format: ADME, organism-based; conditions: in vivo
Mus musculus [4] = experiment: (§2) Cardioprotective activity in C57BL/6J mouse model of LAD coronary artery ligation-induced acute myocardial infarction assessed as reduction in myocardial infarct size at 10 mg/kg, ip pretreated for 7 consecutive days followed by LAD coronary artery ligation after compound treatment for another 3 days by TTC staining based assay; format: functional, organism-based; conditions: time 10.0 day
In short: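 Male/female not stated; 8-week C57BL/6J mice given daily ip doses in saline vehicle for 7 d, then permanent LAD ligation, with dosing continued 3 more days to sacrifice. Under isoflurane, hearts perfused with saline plus 40 mM KCl, cut into 4-5 transverse slices, stained with 1% TTC pH 7.4 at 37 °C for 20 min, formalin-fixed; infarct area by planimetry as % of LV area; N = 6-7 per group.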

Mus musculus [5] = experiment: as §2, with “apoptosis of cardiomyocytes” for “myocardial infarct size”, “TUNEL” for “TTC”; format: functional, organism-based; conditions: time 10.0 day
In short: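 C57BL/6J mice, 8 weeks old, given compound i.p. in saline vehicle daily for 7 days, then permanent LAD ligation with body temperature held at 37 °C. Dosing continued 3 more days until sacrifice. Sections treated with proteinase K, then TdT reaction 30 min at 37 °C and DAPI counterstain. TUNEL-positive nuclei in border area counted as % of DAPI nuclei, N = 4 per group.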

H9c2 [6] = experiment: Anti-oxidative effect in rat H9c2 cells assessed as reduction in H2O2-induced MnSOD activity at 10 uM preincubated for 4 hrs followed by H2O2 stimulation for 1 hr by WST-8 assay; format: functional, cell-based; conditions: time 5.0 hrs
In short: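 H9c2 cells (ATCC) grown in high-glucose DMEM with 10% FBS at 37 °C, 5% CO2, used at 80-90% confluence and serum-starved 12 h. Compound given 4 h, then medium replaced by DMEM with 500 nM H2O2 for 1 h. Lysate spun 15,000g for 15 min. Cu/Zn SOD blocked with 1 mmol/L KCN, MnSOD read by WST-8 kit, expressed as U/mg protein.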

H9c2 [7] = experiment: Antioxidant activity in rat H9c2 cells assessed as protection against H2O2-induced hypoxic injury by measuring cell viability at 1 uM preincubated for 4 hrs followed by H2O2 stimulation for 1 hr by MTT assay relative to control; format: functional
In short: (§3)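 H9c2 cells at 1 × 10^5 cells/mL, 100 μL per well in triplicate, left 18 h. Compound diluted in DMSO; DMSO alone as negative control. 4 h pretreatment, then 400 nM H2O2 for 1 h. Medium removed and MTT added for 2-4 h, formazan dissolved in DMSO, absorbance at 570 nm. Medium-only wells gave the blank.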

H9c2 [8] = experiment: Antioxidant activity in rat H9c2 cells assessed as protection against H2O2-induced hypoxic injury by measuring cell viability at 10 uM preincubated for 4 hrs followed by H2O2 stimulation for 1 hr by MTT assay relative to control; format: functional; in short: as §3
H9c2 [9] = experiment: Antiapoptotic activity in rat H9c2 cells assessed as reduction in H2O2-induced caspase-3 activation at 10 uM preincubated for 4 hrs followed by H2O2 stimulation for 1 hr by Western blotting analysis; format: functional, cell-based; conditions: time 5.0 hrs
In short: (§4)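 Serum-starved (12 h) H9c2 cells were pretreated 4 h, then exposed to 500 nM H2O2 in DMEM for 1 h. Lysis on ice with protease/phosphatase inhibitors, then 13,000 g at 4 °C for 15 min. 20 μg protein run on 8-12% SDS-PAGE and blotted to PVDF. Probed overnight at 4 °C for caspase-3, pro-caspase-3, Bcl-2 and GAPDH, with chemiluminescent detection.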

H9c2 [10] = experiment: Antioxidant activity in rat H9c2 cells assessed as protection against H2O2-induced hypoxic injury by measuring cell viability preincubated for 4 hrs followed by H2O2 stimulation for 1 hr by MTT assay relative to control; format: functional; conditions: time 5 hrs, read-out: ED50 (the source's name); in short: as §1
H9c2 [11] = experiment: Antiapoptotic activity in rat H9c2 cells assessed as restoration of H2O2-induced bcl-2 downregulation at 10 uM preincubated for 4 hrs followed by H2O2 stimulation for 1 hr by Western blotting analysis; format: functional, cell-based; conditions: time 5.0 hrs; in short: as §4
[12] = Oral bioavailability in Sprague-Dawley rat measured upto 24 hrs by LC-MS/MS analysis; format: ADME, organism-based; conditions: in vivo
H9c2 [13] = experiment: Cytoprotective activity against H2O2-induced injury in rat H9c2 cells assessed as reduction in LDH release at 10 uM preincubated for 4 hrs followed by H2O2 stimulation for 1 hr by LDH assay; format: functional, cell-based; conditions: time 5.0 hrs
In short: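 Cells at 5 × 10^4 per well in triplicate, 18 h, then 4 h compound and 1 h H2O2. Model wells had H2O2 without compound; controls had DMSO. 50 μL medium mixed with 2X LDH assay buffer, kept in the dark at 22-25 °C for 10-30 min, read at 490-520 nm. Activity blank-subtracted, normalised to BCA protein of the lysed cells, and expressed relative to model wells.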

For `COc1cc(C(=O)OCCCCNC(=N)N)cc(OC)c1O` [LEONURINE], the Activity (H9c2 [1]) was 55.1%, the Activity (H9c2 [2]) was “Active” and the half-life [3] was over 2 h. The Activity (Mus musculus [4]) was “Active”, the Activity (Mus musculus [5]) was “Active” and the Activity (H9c2 [6]) was “Active”. For the same compound, the Activity (H9c2 [7]) was 52.4%, the Activity (H9c2 [8]) was 62.7% and the Activity (H9c2 [9]) was “Active”. For the same compound, the pEC50 (H9c2 [10]) was 6.72, the Activity (H9c2 [11]) was “Active” and the bioavailability [12] was 1.78%. For the same compound, the Activity (H9c2 [13]) was “inactive”.
